Compound activity deposited in PubChem BioAssay by several laboratories.
BAP1 inh: inhibitors of BAP1 deubiquitinase, primary screen, biochemical, Ub-AMC fluorescence, kinetic. 72,000 compounds, 0.48% hits. Ubiquitin carboxyl-terminal hydrolase BAP1 (Homo sapiens), Q92560. calls only at 20 µM. AID 436, 2006. recombinant BAP1, Ub-AMC hydrolysis fluorescence kinetic; hits give low values;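 active = activity remaining at or below 50% of control, provided the compound also passes the data quality filters; inactive = the rest, including low values that fail the filters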;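 note: 100% = DMSO wells rate and 0% = substrate alone blank rate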
ERa SRC1 pot: enhancers of ERα–SRC-1 coactivator binding, primary screen, biochemical, TR-FRET, ERα LBD, low estradiol; coactivator binding (% of control), % at 25.6 µM; TR-FRET ERalpha-LBD/SRC-Cy5 coactivator binding, 2 h; 100 = basal binding, no effect; AID 639, 2007; Estrogen receptor (Homo sapiens), P03372; 86,000 compounds, 1.3% hits; in the data active = activity above about 200%;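 note: binding measured in presence of low estradiol as agonist stimulus; 0% = peptide alone without receptor and 100% = receptor with peptide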
RORa activator: activators of orphan receptor RORA, primary screen, cell-based, luminescence; CHO-K1 Gal4-RORA LBD luciferase reporter; percent increase over mock-subtracted basal signal; activation, % at 10 µM; 65,000 compounds, 1.5% hits; AID 560, 2006;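 active = activation above the mean of all tested compounds plus 3 SD, cut at about 49% in these data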;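 note: 0% = DMSO-treated RORA cells and 100% = added signal equal to DMSO minus mock-transfected cells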
ERa SRC1 inh: ERα–SRC-1 coactivator interaction inhibitors, primary screen, biochemical, TR-FRET, ERα LBD, estradiol-bound | Estrogen receptor (Homo sapiens), P03372 | TR-FRET ER-alpha LBD / SRC-1 peptide | inhibition, % at 25.6 µM | 86,000 compounds, 1.7% hits | AID 629, 2007; in the data active = inhibition above about 50%;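 note: 0% = receptor plus peptide control and 100% = peptide only without receptor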
SF1 activator: activators of human SF-1, primary screen, cell-based, CHO-K1, Gal4-SF-1 LBD, luciferase luminescence. activation, % at 10 µM. CHO-K1 Gal4-SF-1 LBD luciferase reporter; % increase over DMSO SF-1-specific signal. AID 522, 2006. 65,000 compounds, 1.9% hits;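 active = activation above the mean activation of all tested compounds plus 3 SD, cut at about 50% in these data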
Target sequence (Q13285 whole entry, looked up, the tested form may be a part): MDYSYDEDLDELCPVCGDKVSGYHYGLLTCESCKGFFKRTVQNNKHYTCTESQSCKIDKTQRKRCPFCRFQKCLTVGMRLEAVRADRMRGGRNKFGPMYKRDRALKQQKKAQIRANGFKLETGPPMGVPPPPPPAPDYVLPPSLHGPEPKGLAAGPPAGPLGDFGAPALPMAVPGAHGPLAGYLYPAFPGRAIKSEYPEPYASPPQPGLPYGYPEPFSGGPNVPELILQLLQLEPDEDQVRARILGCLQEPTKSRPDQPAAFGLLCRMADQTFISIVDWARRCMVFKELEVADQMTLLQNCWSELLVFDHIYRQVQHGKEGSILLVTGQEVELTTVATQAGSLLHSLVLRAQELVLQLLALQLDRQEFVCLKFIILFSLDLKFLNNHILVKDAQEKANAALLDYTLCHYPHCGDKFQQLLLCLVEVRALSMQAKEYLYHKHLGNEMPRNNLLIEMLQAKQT
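Material: Gal4–SF-1 LBD one-hybrid luciferase reporter in CHO-K1 cells | Amount: 4,000 cells per well | Compound dosing: 10 µM single point, 1% DMSO | Schedule: 20 h compound treatment, 37 °C | Measured by: SteadyLite luciferase luminescence | Evaluation: Percent activation versus DMSO | Control set: DMSO-treated SF-1-transfected cells as negative, DMSO-treated mock-transfected cells lacking SF-1 as background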
ERb SRC1 inh: inhibitors of ERβ-SRC1 coactivator interaction, primary screen, biochemical, TR-FRET, ERβ LBD, SRC-1 peptide; Estrogen receptor beta (Homo sapiens), Q92731; TR-FRET ER-beta LBD / SRC1-Cy5 peptide binding; receptor agonist-loaded with 1 µM estradiol; inhibition, % at 25.6 µM; 86,000 compounds, 1.3% hits;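 active = compounds whose percent inhibition of the receptor-coactivator binding signal exceeds about 50% in the single-dose screen, limit read from the data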;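 note: 0% = receptor plus peptide wells without compound and 100% = peptide-only wells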
An asterisk follows results filed as active; i = inactive; · = no result given; + = active, no number; [ ] = remark or other dose. Shown are actives, neighbours in structure and some others; about 5.1% of the full set was active somewhere.

SMILES	BAP1 inh	ERa SRC1 pot	RORa activator	ERa SRC1 inh	SF1 activator	ERb SRC1 inh
O=C1C(C=Nc2ccccc2O)=C(O)c2ccccc21	i	114	10	10	-1	5
COCCNc1cccc2c1C(=O)c1ccccc1C2=O	i	·	·	·	·	·
Cc1ccc(Cn2c(SCC(C)C)nc3c2c(=O)[nH]c(=O)n3C)cc1	i	·	-13	·	-10	·
O=C(COc1ccccc1)Nc1ccc(Cl)c(-c2nc3ncccc3o2)c1	·	226*[fluorescence artefact?]	-24	50*	10	44
Cc1cccc(C)c1OCC(=O)Nc1cccc(-c2nnc(-c3ccccc3)o2)c1	·	·	16	·	37	·
CSc1ccc(S(=O)(=O)Nc2ccc(F)cc2)cc1	i	31	-11	67*[fluorescence artefact?]	-2	-1
O=C(NCc1ccc2c(c1)OCO2)c1ccc(C2SCC(=O)N2Cc2ccco2)cc1 (configuration not stated)	·	215*[fluorescence artefact?]	7	43	20	33
CCOC(=O)N/N=C\c1ccc([N+](=O)[O-])o1	·	101	·	4	·	17
COc1ccc(C(=O)Nc2cc3nn(-c4ccccc4)nc3cc2C)cc1[N+](=O)[O-]	i	·	·	·	·	·
COc1ccccc1Nc1ccc2ccccc2c1	i	·	·	·	·	·
CCOc1cc(C(=O)Nc2cccc3c2C(=O)c2ccccc2C3=O)cc(OCC)c1OCC	i	·	·	·	·	·
C/C(N)=C(/C#N)C(=O)CSc1nnc(NC(C)C)s1	i	1	13	97*[fluorescence artefact?]	29	99*[fluorescence artefact?]
COc1ccc(C(=O)Nc2nc3cc(OC)c(OC)cc3c(=O)[nH]2)cc1	i	434*	-8	9	-1	22
O=C(c1ccccc1F)N1CCN(S(=O)(=O)c2ccc(S(=O)(=O)N3CCCCC3)cc2)CC1	·	85	-11	66*[fluorescence artefact?]	7	6
COc1ccccc1NC(=O)c1cc(C(C)(C)C)oc1C	i	·	·	·	·	·
O=C(Nc1nc(-c2ccncc2)cs1)c1ccc(S(=O)(=O)N2CCOCC2)cc1	i	239*	-9	-1	11	-10
COCCOC(=O)c1[nH]c2c(c1C)C(=O)CC(c1cc(OC)ccc1OC)C2 (configuration not stated)	i	·	75*	·	7	·
Cc1ccc(C(=O)COC(=O)c2ccccc2Sc2ccc([N+](=O)[O-])cc2)cc1	i	·	·	·	·	·
CCOc1ccc2[nH]c(=O)c(CN(Cc3ccc(F)cc3)C(=O)N3CCCC3)cc2c1	·	331*[fluorescence artefact?]	-1	-9	3	-5
c1cc2c3c(cccc3c1)C(N1CCN(C3=Nc4cccc5cccc3c45)CC1)=N2	·	203*[fluorescence artefact?]	·	34	·	10
Cc1nn(-c2ccccc2)c(C)c1C(=O)OCC(=O)N1CC(=O)Nc2ccccc21	i	101	8	-17	-1	-22
COCCCNC(=O)c1ccc2c(=O)n(Cc3ccc4c(c3)OCO4)c(=S)[nH]c2c1	·	121	·	58*	·	47
COc1ccccc1-c1nc(-c2ccc(C)nc2OC)no1	i	76	39	-1	74*	4
Cc1cccc(OCC(=O)Nc2cccc(-c3nnc(-c4ccccc4)o3)c2)c1C	·	124	11	72*[fluorescence artefact?]	-12	44
CCCN(CCC)C(=O)c1c(C)[nH]c(C(=O)OCC)c1C	i	86	6	2	-9	-3
COc1ccc(-c2coc3cc(O)ccc3c2=O)cc1OC	i	94	78*	8	37	-1
Oc1ccc(-c2nc3cnccn3c2Nc2ccc3c(c2)OCCO3)cc1	i	74	53*	5	27	2
O=C(Cn1nc(-c2ccc(Cl)cc2)ccc1=O)NCCCN1CCN(Cc2ccccc2)CC1	i	108	7	3	-9	1
